Published values gathered from unrelated publications.
Target: Ephrin type-A receptor 3 (EPHA3, Homo sapiens, UniProt P29320)
Residues used in one study (P29320 21-983): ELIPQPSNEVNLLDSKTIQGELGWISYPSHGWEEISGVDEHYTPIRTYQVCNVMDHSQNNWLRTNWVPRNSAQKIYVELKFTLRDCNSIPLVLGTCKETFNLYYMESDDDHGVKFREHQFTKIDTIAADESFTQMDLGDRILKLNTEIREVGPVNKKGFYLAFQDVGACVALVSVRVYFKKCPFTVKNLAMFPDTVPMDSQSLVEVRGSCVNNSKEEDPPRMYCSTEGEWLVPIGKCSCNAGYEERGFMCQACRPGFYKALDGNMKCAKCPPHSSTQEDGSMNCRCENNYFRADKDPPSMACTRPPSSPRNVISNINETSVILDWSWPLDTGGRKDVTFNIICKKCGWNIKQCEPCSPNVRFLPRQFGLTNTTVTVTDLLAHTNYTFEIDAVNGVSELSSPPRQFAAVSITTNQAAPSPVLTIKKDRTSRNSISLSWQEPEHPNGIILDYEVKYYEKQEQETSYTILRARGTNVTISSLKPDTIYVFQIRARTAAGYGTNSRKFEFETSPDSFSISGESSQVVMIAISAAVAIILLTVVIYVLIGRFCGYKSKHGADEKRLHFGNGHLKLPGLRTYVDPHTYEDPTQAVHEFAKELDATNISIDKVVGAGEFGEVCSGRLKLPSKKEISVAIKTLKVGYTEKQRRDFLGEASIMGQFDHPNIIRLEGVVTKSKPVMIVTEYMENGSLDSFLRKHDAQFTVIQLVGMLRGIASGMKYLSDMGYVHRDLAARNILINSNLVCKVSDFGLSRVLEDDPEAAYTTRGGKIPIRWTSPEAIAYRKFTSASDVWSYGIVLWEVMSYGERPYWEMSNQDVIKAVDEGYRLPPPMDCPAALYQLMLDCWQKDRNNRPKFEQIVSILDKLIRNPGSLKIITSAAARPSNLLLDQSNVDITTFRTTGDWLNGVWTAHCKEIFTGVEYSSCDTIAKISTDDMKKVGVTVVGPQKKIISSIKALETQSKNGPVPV

`Cc1cc(NC(=O)c2cccc(S(F)(F)(F)(F)F)c2)cc(-n2ccn3nc(-c4cccnc4)cc23)c1` gave a remaining binding of 100% (cell-free assay; competition with immobilised ligand; 1 µM).
`COc1cnc(Nc2cccc(S(N)(=O)=O)c2)nc1N1CCN(c2ccccc2)CC1` has a remaining binding of 73% (binding; competition with immobilised ligand; 1 µM).
`CCS(=O)(=O)c1cc2cc(C[C@](O)(CC(C)(C)c3ccc(F)cc3C(N)=O)C(F)(F)F)[nH]c2cn1` gave a remaining binding of 95% (cell-free assay; competition with immobilised ligand; 1 µM).
`O=C(Nc1c[nH]nc1C(=O)NC1CCNCC1)c1cc(F)cc(F)c1` gave a remaining binding of 100% (binding; competition with immobilised ligand; 1 µM).
For `C[C@H](c1cccc(C#N)c1)n1cc(Cl)cc(C(N)=O)c1=N`, the remaining binding was 100% (cell-free assay; competition with immobilised ligand; 1 µM).
With `C[C@H]1CCN(c2nccc(-c3cnn4ncccc34)n2)C1` the remaining binding was 100% (binding; 1 µM).
`CC(=O)Nc1c(C(C)=O)c(=O)n(C)c2nc(-c3ccc(Cl)cc3Cl)c(-c3ccc(Cl)cc3)cc12` gave a remaining binding of 100% (cell-free assay; competition with immobilised ligand; 1 µM).
The remaining binding of `CCN1CCN(Cc2ccc(C(=O)Nc3ccc(C)c(Oc4ccc5c(c4)CC(=O)N5)c3)cc2C(F)(F)F)CC1` is reported as 76% (binding; competition with immobilised ligand; 1 µM).
The remaining binding of `O=C(NCCCN1CCOCC1)c1ccc(Nc2ncc(Cl)c(-c3ccc(Cl)s3)n2)cc1` is reported as 63% (binding; competition with immobilised ligand; 1 µM).
With `CN(CCCC(F)(F)F)c1nccc(-c2cnn3ncccc23)n1` the remaining binding was 100% (binding; 1 µM).
`COc1ncc2cc3ccccc3nc2c1C#N` gave a remaining binding of 96% (cell-free assay; competition with immobilised ligand; 5 µM).
`O=C(c1ccc(Nc2nccc(-c3cc4ccccc4s3)n2)cc1)N1CCC(N2CCCC2)CC1` has a remaining binding of 94% (binding; competition with immobilised ligand; 1 µM).
`CN1CCN(c2cnc3c(C4CCN(C(=O)c5ccc(OC(F)(F)F)cc5N)CC4)ncnc3c2)CC1` has a remaining binding of 100% (cell-free assay; competition with immobilised ligand; 1 µM).
For `CN(C)c1nccc(-c2cnn3ncccc23)n1`, the remaining binding was 90% (binding; 1 µM).
With `O=C(NCCCN1CCOCC1)c1ccc(Nc2nccc(-c3cc4ccccc4s3)n2)cc1` the remaining binding was 85% (binding; competition with immobilised ligand; 1 µM).
`N[C@H]1CCN(c2nccc(-c3cnn4ncccc34)n2)C1` gave a remaining binding of 98% (binding; 1 µM).
`CC(=O)N1CCC(c2ccc(C(=O)NC3=NCCN3)cc2C(F)(F)F)CC1` gave a remaining binding of 95% (cell-free assay; competition with immobilised ligand; 1 µM).
The remaining binding of `CC1CCCN1c1nccc(-c2cnn3ncccc23)n1` (stereo not drawn) is reported as 97% (binding; 1 µM).
`FC(F)(F)Oc1cccc(-c2cnc3ccc(-c4ccncc4)nn23)c1` gave a remaining binding of 76% (cell-free assay; competition with immobilised ligand; 5 µM).
`CN(C)c1ncc(F)c(-c2cnn3ncccc23)n1` has a remaining binding of 100% (binding; 1 µM).
For `C=CC(=O)N1CCC(C(=O)NCC(=O)N2CCN(c3nc(-c4cnc(N)nc4C(F)F)nc(N4CCOCC4)n3)CC2)CC1`, the remaining binding was 90% (binding; competition with immobilised ligand; 1 µM).
